ChEMBL document CHEMBL1153156, “Pyrrole derivatives as potent inhibitors of lymphocyte-specific kinase: Structure, synthesis, and SAR” (Bioorg Med Chem Lett, 2010)

Columns and labels:
[1] = target: Tyrosine-protein kinase Lck (Homo sapiens) (UniProt P06239); experiment: Inhibition of human recombinant Lck expressed in insect cells by Packard topcount method
Outline: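 Lck (5 ng/well) incubated with compound in 50 mM Hepes, 50 mM KCl, 25 mM MgCl₂, 5 mM MnCl₂, Na₃VO₄, 0.01% CHAPS, 1 mM DTT. Poly(Glu-Tyr) 4:1 substrate, ATP and ³³P-ATP added; 25 °C, 60 min. Stopped with 100 mM phosphoric acid, filtered onto membrane, scintillation counted. IC₅₀ from eight-point half-log curves; mean of at least two independent experiments.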

[2] = Immunosuppressive activity in C57BL6/J mouse T cells cocultured with mitomycin C-treated BALB/c spleen cells assessed as inhibition of [3H]thymidine incorporation after 72 hrs by mixed lymphocyte reaction assay; assay type: functional
Outline: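 Nylon-wool-purified splenic and lymph node T cells from C57BL/6 mice (3 × 10⁵/well) cocultured with mitomycin-C-treated BALB/c spleen cells (2 × 10⁵/well), 37 °C, 5% CO₂, 72 h. Compounds added at culture start. ³H-thymidine pulse for last 4 h, incorporation counted. IC₅₀ from nine-point half-log concentration–response curves; mean of at least two independent experiments.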

[3] = target: Cyclin-dependent kinase 1 (Homo sapiens, UniProt P06493); experiment: Inhibition of CDK1
Chain of Cyclin-dependent kinase 1 (P06493 whole entry): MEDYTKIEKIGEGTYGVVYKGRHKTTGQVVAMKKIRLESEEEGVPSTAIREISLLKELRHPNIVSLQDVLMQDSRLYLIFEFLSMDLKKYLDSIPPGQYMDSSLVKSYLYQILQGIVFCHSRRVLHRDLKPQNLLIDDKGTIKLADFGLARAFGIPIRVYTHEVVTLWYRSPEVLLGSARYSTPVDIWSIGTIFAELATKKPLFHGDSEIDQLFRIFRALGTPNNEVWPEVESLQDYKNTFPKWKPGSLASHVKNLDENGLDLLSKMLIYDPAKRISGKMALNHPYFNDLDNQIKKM

[4] = Selectivity ratio of IC50 for Src to IC50 for human recombinant Lck
[5] = target: T1, Tyrosine-protein kinase ZAP-70 (Homo sapiens, UniProt P43403); experiment: Inhibition of ZAP70
T1 sequence (P43403 whole entry): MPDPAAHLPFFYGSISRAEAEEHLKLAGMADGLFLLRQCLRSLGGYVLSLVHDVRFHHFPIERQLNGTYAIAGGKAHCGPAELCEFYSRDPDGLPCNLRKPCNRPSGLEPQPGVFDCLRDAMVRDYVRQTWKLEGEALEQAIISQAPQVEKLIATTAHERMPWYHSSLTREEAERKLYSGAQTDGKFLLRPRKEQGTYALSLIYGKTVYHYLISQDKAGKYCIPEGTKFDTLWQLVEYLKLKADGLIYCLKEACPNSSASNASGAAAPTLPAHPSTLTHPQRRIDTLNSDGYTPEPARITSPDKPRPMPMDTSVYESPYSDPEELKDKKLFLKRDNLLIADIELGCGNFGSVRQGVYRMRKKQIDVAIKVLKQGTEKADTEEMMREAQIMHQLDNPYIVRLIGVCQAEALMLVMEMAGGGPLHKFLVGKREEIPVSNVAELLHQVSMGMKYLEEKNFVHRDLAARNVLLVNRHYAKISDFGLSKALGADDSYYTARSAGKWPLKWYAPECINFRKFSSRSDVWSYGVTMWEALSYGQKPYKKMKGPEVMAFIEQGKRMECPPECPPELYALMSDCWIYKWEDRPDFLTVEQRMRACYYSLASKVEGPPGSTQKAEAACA

[6] = target: Tyrosine-protein kinase ABL1 (Homo sapiens, UniProt P00519); experiment: Inhibition of Abl
Chain of Tyrosine-protein kinase ABL1 (P00519 whole entry): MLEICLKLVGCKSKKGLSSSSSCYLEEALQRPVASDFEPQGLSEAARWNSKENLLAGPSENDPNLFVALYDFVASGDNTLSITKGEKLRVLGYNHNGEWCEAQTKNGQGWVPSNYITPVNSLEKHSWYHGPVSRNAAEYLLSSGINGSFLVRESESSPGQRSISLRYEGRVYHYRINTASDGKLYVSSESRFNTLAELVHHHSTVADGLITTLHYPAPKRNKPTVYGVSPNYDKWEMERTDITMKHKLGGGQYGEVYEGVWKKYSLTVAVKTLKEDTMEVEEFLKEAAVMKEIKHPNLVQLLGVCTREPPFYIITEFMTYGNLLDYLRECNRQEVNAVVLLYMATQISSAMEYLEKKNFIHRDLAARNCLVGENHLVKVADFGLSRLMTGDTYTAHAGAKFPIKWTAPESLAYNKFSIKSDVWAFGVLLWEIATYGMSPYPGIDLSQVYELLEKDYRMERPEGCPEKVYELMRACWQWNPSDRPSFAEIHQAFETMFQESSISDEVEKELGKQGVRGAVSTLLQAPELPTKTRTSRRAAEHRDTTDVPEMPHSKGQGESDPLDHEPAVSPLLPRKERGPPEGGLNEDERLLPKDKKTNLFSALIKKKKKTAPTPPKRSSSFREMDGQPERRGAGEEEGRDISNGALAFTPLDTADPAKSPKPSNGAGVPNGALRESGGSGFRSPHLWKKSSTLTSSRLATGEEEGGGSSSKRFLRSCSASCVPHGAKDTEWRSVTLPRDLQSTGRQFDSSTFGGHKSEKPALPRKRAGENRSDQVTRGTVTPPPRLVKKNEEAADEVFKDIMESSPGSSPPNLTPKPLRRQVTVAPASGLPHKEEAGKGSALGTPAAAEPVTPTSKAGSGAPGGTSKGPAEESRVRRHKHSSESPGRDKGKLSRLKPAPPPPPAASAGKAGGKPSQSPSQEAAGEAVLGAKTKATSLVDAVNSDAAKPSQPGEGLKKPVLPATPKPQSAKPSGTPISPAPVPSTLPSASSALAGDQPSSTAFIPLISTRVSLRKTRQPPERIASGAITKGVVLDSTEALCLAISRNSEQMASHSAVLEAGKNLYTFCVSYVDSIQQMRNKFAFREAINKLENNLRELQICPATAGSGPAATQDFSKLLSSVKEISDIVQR

[7] = target: RAC-alpha serine/threonine-protein kinase (Homo sapiens, UniProt P31749); experiment: Inhibition of PKB
Chain of RAC-alpha serine/threonine-protein kinase (P31749 whole entry): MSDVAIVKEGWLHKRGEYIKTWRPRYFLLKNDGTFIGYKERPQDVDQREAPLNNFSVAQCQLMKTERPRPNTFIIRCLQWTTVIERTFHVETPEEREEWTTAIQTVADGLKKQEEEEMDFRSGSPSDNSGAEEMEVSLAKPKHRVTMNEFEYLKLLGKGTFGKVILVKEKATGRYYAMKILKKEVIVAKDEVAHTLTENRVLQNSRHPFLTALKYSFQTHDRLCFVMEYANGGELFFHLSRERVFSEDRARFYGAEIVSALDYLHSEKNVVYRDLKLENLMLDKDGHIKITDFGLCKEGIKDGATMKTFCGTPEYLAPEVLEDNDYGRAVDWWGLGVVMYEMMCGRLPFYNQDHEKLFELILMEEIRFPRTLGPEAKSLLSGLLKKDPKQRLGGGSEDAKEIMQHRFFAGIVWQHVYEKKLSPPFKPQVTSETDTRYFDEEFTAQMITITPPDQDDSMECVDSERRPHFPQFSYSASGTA

[8] = target: Dual specificity mitogen-activated protein kinase kinase 1 (Homo sapiens, UniProt Q02750); experiment: Inhibition of MEK1
Chain of Dual specificity mitogen-activated protein kinase kinase 1 (Q02750 whole entry): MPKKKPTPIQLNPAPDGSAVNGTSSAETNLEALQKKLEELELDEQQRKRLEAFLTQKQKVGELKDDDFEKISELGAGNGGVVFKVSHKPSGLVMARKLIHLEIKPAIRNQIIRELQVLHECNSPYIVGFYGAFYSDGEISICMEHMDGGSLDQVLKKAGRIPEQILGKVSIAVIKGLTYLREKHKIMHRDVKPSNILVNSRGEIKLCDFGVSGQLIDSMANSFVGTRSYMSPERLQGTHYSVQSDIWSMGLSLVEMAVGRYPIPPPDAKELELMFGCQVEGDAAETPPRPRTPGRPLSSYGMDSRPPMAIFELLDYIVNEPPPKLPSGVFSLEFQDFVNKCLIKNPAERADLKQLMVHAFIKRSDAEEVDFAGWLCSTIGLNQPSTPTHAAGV

[9] = Inhibition of PKC
[10] = Inhibition of CAMK2
[11] = Inhibition of PKA
[12] = target: Proto-oncogene tyrosine-protein kinase Src (Homo sapiens, UniProt P12931); experiment: Inhibition of Src
Chain of Proto-oncogene tyrosine-protein kinase Src (P12931 2-536 limits assumed): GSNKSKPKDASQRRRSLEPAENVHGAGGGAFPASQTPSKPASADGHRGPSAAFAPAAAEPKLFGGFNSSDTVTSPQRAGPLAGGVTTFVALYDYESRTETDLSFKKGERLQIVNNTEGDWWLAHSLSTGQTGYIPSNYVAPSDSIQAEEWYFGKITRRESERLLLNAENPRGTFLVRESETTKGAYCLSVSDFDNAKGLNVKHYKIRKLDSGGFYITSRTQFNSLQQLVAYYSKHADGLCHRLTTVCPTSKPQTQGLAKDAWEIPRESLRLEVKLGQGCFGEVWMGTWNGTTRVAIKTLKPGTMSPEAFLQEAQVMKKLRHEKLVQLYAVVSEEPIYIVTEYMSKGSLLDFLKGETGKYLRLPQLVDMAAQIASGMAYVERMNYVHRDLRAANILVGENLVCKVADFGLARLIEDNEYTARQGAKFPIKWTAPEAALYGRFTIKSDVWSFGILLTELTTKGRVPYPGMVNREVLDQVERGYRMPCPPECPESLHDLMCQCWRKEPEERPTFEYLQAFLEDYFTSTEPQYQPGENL

[13] = target: Tyrosine-protein kinase CSK (Homo sapiens, UniProt P41240); experiment: Inhibition of Csk
[14] = Selectivity ratio of IC50 for Csk to IC50 for human recombinant Lck

Chain of Tyrosine-protein kinase Lck (Homo sapiens) (P06239 2-509 limits assumed): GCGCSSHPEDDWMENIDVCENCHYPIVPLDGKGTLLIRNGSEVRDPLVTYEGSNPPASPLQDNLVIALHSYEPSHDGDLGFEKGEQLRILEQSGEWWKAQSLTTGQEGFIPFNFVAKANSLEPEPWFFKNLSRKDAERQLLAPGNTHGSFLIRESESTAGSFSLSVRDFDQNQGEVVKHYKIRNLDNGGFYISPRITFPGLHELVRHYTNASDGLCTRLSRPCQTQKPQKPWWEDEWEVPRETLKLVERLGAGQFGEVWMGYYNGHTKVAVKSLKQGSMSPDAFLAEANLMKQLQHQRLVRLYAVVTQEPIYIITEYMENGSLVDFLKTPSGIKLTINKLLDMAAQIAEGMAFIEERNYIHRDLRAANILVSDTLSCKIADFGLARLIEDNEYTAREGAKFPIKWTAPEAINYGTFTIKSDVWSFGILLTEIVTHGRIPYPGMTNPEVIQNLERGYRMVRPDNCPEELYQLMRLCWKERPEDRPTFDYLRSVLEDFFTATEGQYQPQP

SMILES | C50 [1] [nM] | IC50 [2] [µM] | also measured
NC(=O)c1c(-c2ccc(Oc3ccccc3)cc2)[nH]c(C(=O)c2ccc(Br)cc2)c1N | 5.9 |  | 
NC(=O)c1c(-c2ccc(Oc3ccccc3)cc2)[nH]c(C(=O)c2cccc(Cl)c2)c1N | 6.3 |  | 
Cc1ccc(C(=O)c2[nH]c(-c3ccc(Oc4ccccc4)cc3)c(C(N)=O)c2N)cc1 | 2.8 | 0.18 | 
NC(=O)c1c(-c2ccc(NCc3cc(Cl)ccc3Cl)cc2)[nH]c(C(=O)c2c(F)cccc2F)c1N | 93 |  | 
Cc1ccccc1C(=O)c1[nH]c(-c2ccc(Oc3ccccc3)cc2)c(C(N)=O)c1N | 2.7 | 0.18 | 
COc1ccccc1C(=O)c1[nH]c(-c2ccc(Oc3ccccc3)cc2)c(C(N)=O)c1N | 9.4 |  | 
NC(=O)c1c(-c2ccc(Oc3ccccc3)cc2)[nH]c(C(=O)c2ccc(Oc3ccccc3)cc2)c1N | 49 |  | 
NC(=O)c1c(-c2ccc(Oc3ccccc3)cc2)[nH]c(C(=O)c2cccc(Br)c2)c1N | 6.2 |  | 
Cc1cccc(C(=O)c2[nH]c(-c3ccc(Oc4ccccc4)cc3)c(C(N)=O)c2N)c1 | 4 | 0.42 | 
NC(=O)c1c(-c2ccc(Oc3ccccc3)cc2)[nH]c(C(=O)c2cccc(Cl)c2Cl)c1N | 1.2 | 0.045 | 
CN(Cc1c(Cl)cccc1Cl)c1ccc(-c2[nH]c(C(=O)c3c(F)cccc3F)c(N)c2C(N)=O)cc1 | 92 | >1 | 
NC(=O)c1c(-c2ccc(Oc3ccccc3)cc2)[nH]c(C(=O)c2ccccc2Cl)c1N | 1.8 | 0.069 | 
Cc1ccc(C)c(C(=O)c2[nH]c(-c3ccc(Oc4ccccc4)cc3)c(C(N)=O)c2N)c1 | 10 |  | 
NC(=O)c1c(-c2ccc(Oc3ccccc3)cc2)[nH]c(C(=O)c2cc(Cl)ccc2Cl)c1N | 19 |  | 
Cc1cc(C)cc(C(=O)c2[nH]c(-c3ccc(Oc4ccccc4)cc3)c(C(N)=O)c2N)c1 | 13 |  | 
NC(=O)c1c(-c2ccc(Oc3ccccc3)cc2)[nH]c(C(=O)c2ccc(Cl)cc2)c1N | 7 |  | 
Cc1cccc(C(=O)c2[nH]c(-c3ccc(Oc4ccccc4)cc3)c(C(N)=O)c2N)c1C | 2.6 | 0.11 | 
NC(=O)c1c(-c2ccc(Oc3ccccc3)cc2)[nH]c(C(=O)c2ccc(Cl)cc2Cl)c1N | 2.3 |  | 
NC(=O)c1c(-c2ccc(Oc3ccccc3)cc2)[nH]c(C(=O)c2ccccc2Br)c1N | 2.5 | 0.15 | 
NC(=O)c1c(-c2ccc(NCC3CCCCC3)cc2)[nH]c(C(=O)c2c(F)cccc2F)c1N | 74 |  | 
NC(=O)c1c(-c2ccc(Oc3ccccc3)cc2)[nH]c(C(=O)c2ccc(F)cc2)c1N | 10 |  | 
NC(=O)c1c(-c2ccc(Oc3ccccc3)cc2)[nH]c(C(=O)c2ccccc2C(F)(F)F)c1N | 3.5 | 0.068 | 
NC(=O)c1c(-c2ccc(Oc3ccccc3)cc2)[nH]c(C(=O)c2cc(Cl)cc(Cl)c2)c1N | 38 |  | 
NC(=O)c1c(-c2ccc(Oc3ccccc3)cc2)[nH]c(C(=O)c2ccccc2)c1N | 11 |  | 
Cc1ccc(C(=O)c2[nH]c(-c3ccc(Oc4ccccc4)cc3)c(C(N)=O)c2N)c(C)c1 | 1.8 |  | 

The next lines start with results.

C50 [1] [nM] | IC50 [2] [µM] | SMILES | also measured
6.4 |  | NC(=O)c1c(-c2ccc(NCc3ccccc3)cc2)[nH]c(C(=O)c2c(F)cccc2F)c1N | 
> 100 | >1 | NC(=O)c1c(-c2ccc(N)cc2)[nH]c(C(=O)c2c(F)cccc2F)c1N | 
> 100 |  | COc1ccc(-c2[nH]c(C(=O)c3c(F)cccc3F)c(N)c2C(N)=O)cc1 | 
> 100 |  | NC(=O)c1c(-c2ccc(Oc3ncccn3)cc2)[nH]c(C(=O)c2c(F)cccc2F)c1N | 
6.1 | >1 | NC(=O)c1c(-c2ccc(OCc3ccccc3)cc2)[nH]c(C(=O)c2c(F)cccc2F)c1N | 
5 |  | NC(=O)c1c(-c2ccc(Oc3ccccc3)cc2)[nH]c(C(=O)c2cccc(F)c2)c1N | 
1.5 |  | NC(=O)c1c(-c2ccc(Oc3ccccc3)cc2)[nH]c(C(=O)c2ccccc2F)c1N | 
> 100 |  | NC(=O)c1c(-c2ccc(NC(=O)c3ccccc3)cc2)[nH]c(C(=O)c2c(F)cccc2F)c1N | 
> 100 | >1 | NC(=O)c1c(-c2ccc(OCc3c(Cl)cccc3Cl)cc2)[nH]c(C(=O)c2c(F)cccc2F)c1N | 
0.92 | 0.031 | NC(=O)c1c(-c2ccc(NCc3c(Cl)cccc3Cl)cc2)[nH]c(C(=O)c2c(F)cccc2F)c1N | 
1.3 | 0.031 | NC(=O)c1c(-c2ccc(Oc3ccccc3)cc2)[nH]c(C(=O)c2c(F)cccc2F)c1N | IC50 [3]: > 10 µM; Ratio IC50 [4]: > 17; IC50 [5]: > 10 µM; IC50 [6]: > 10 µM; IC50 [7]: > 10 µM; IC50 [8]: > 10 µM; IC50 [9]: > 10 µM; IC50 [10]: > 10 µM; IC50 [11]: > 10 µM; IC50 [12]: 0.023 µM; IC50 [13]: 0.0045 µM; Ratio IC50 [14]: > 3
3.6 | 0.056 | Cc1cccc(Cl)c1CNc1ccc(-c2[nH]c(C(=O)c3c(F)cccc3F)c(N)c2C(N)=O)cc1 | 
1.8 | 0.062 | NC(=O)c1c(-c2ccc(Oc3ccccc3)cc2)[nH]c(C(=O)c2c(F)cc(F)cc2F)c1N | 
